How the values were obtained:
Assay type in all cases: functional
[1] = test system: Mycobacterium tuberculosis; experiment: Antibacterial activity against Mycobacterium tuberculosis H37Rv ATCC 27294T assessed as ethidium bromide MIC at 64 ug/ml after 7 days by microdilution checkerboard assay; details: 168 h
In short: (§1)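 Two-dimensional checkerboard in H37Rv at 10^5 CFU/ml in MB7H9/OADC. Partner drug (amikacin, EtBr, isoniazid, ofloxacin or rifampin) two-fold serially diluted across columns 3-11. Test compound two-fold serially diluted down rows 2-6. Plates incubated 7 days at 37 °C, then MTT added overnight. […] Run in triplicate.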

[2] = test system: Mycobacterium tuberculosis; experiment: Antibacterial activity against Mycobacterium tuberculosis H37Rv ATCC 27294T assessed as ethidium bromide MIC at 128 ug/ml after 7 days by microdilution checkerboard assay; details: 168 h; in short: as §1
[3] = test system: Mycobacterium tuberculosis; experiment: Antibacterial activity against Mycobacterium tuberculosis H37Rv ATCC 27294T assessed as ethidium bromide MIC at 4 ug/ml after 7 days by microdilution checkerboard assay; details: 168 h; in short: as §1
[4] = test system: Mycobacterium tuberculosis; experiment: Antibacterial activity against Mycobacterium tuberculosis H37Rv ATCC 27294T assessed as isoniazid MIC at 16 ug/ml after 7 days by microdilution checkerboard assay; details: 168 h; in short: as §1
[5] = test system: Mycobacterium tuberculosis; experiment: Modulation factor, ratio of refampin MIC to compound MIC for Mycobacterium tuberculosis H37Rv ATCC 27294T at 128 ug/ml in presence of refampin
[6] = test system: Mycobacterium tuberculosis; experiment: Antibacterial activity against Mycobacterium tuberculosis H37Rv ATCC 27294T assessed as rifampin MIC at 32 ug/ml after 7 days by microdilution checkerboard assay; details: 168 h
In short: (§2)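 M. tuberculosis H37Rv grown in MB7H9 + 10% OADC at 37 °C to OD600 0.8; plates inoculated at 10^5 CFU/ml. Rifampicin two-fold serially diluted across columns, test compound two-fold diluted down rows (two-dimensional checkerboard). Sealed, 37 °C for seven days, then MTT added and incubated overnight. MIC read as no colour change. Triplicate.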

[7] = test system: Mycobacterium tuberculosis; experiment: Antibacterial activity against Mycobacterium tuberculosis H37Rv ATCC 27294T assessed as amikacin MIC at 64 ug/ml after 7 days by microdilution checkerboard assay; details: 168 h; in short: as §1
[8] = test system: Mycobacterium tuberculosis; experiment: Antibacterial activity against Mycobacterium tuberculosis H37Rv ATCC 27294T assessed as amikacin MIC at 4 ug/ml after 7 days by microdilution checkerboard assay; details: 168 h; in short: as §1
[9] = test system: Mycobacterium tuberculosis; experiment: Antibacterial activity against Mycobacterium tuberculosis H37Rv ATCC 27294T assessed as amikacin MIC at 8 ug/ml after 7 days by microdilution checkerboard assay; details: 168 h; in short: as §1
[10] = test system: Mycobacterium tuberculosis; experiment: Antibacterial activity against Mycobacterium tuberculosis H37Rv ATCC 27294T assessed as amikacin MIC at 2 ug/ml after 7 days by microdilution checkerboard assay; details: 168 h; in short: as §1
[11] = test system: Mycobacterium tuberculosis; experiment: Antibacterial activity against Mycobacterium tuberculosis H37Rv ATCC 27294T assessed as amikacin MIC at 32 ug/ml after 7 days by microdilution checkerboard assay; details: 168 h; in short: as §1
[12] = test system: Mycobacterium tuberculosis; experiment: Modulation factor, ratio of ethidium bromide MIC to compound MIC for Mycobacterium tuberculosis H37Rv ATCC 27294T at 128 ug/ml in presence of ethidium bromide
[13] = test system: Mycobacterium tuberculosis; experiment: Antibacterial activity against Mycobacterium tuberculosis H37Rv ATCC 27294T assessed as rifampin MIC at 16 ug/ml after 7 days by microdilution checkerboard assay; details: 168 h; in short: as §2
[14] = test system: Mycobacterium tuberculosis; experiment: Antibacterial activity against Mycobacterium tuberculosis H37Rv ATCC 27294T assessed as isoniazid MIC at 8 ug/ml after 7 days by microdilution checkerboard assay; details: 168 h; in short: as §1
[15] = test system: Mycobacterium tuberculosis; experiment: Antibacterial activity against Mycobacterium tuberculosis H37Rv ATCC 27294T assessed as ethidium bromide MIC at 8 ug/ml after 7 days by microdilution checkerboard assay; details: 168 h; in short: as §1

CCCSc1nnc(COc2ccccc2C2=NOC(c3ccc(Cl)cc3Cl)C2)n1NC(=O)CCl (stereo not given)
MIC [1]: 6.25 µg/mL
MIC [2]: 0.39 µg/mL
MIC [3]: 12.5 µg/mL
MIC [4]: 0.1 µg/mL
Ratio [5]: 64
MIC [6]: 0.5 µg/mL
MIC [7]: 1 µg/mL
MIC [8]: 1 µg/mL
MIC [9]: 1 µg/mL
MIC [10]: 1 µg/mL
MIC [11]: 1 µg/mL
Ratio [12]: 32
MIC [13]: 0.5 µg/mL
MIC [14]: 0.1 µg/mL
MIC [15]: 12.5 µg/mL
